ChEMBL document CHEMBL4196230, “Design, Synthesis, and Blood-Brain Barrier Transport Study of Pyrilamine Derivatives as Histone Deacetylase Inhibitors” (ACS Med Chem Lett, 2018)
Active and inactive are the calls of the source. No cut-off for these calls is given here.

Tests used:
[1] = biological target: Histone deacetylase 5 (Homo sapiens) (UniProt Q9UQL6); assay: Inhibition of human recombinant HDAC5 expressed in baculovirus infected insect cells at 30 uM using HDAC class 2a substrate measured after 30 mins by fluorescence assay relative to control
[2] = biological target: T1, Histone deacetylase 7 (Homo sapiens) (UniProt Q8WUI4); assay: Inhibition of recombinant human HDAC7 (518 to end residues) expressed in baculovirus infected insect cells at 30 uM using HDAC class 2a substrate measured after 30 mins by fluorescence assay relative to control
T1 sequence (whole entry): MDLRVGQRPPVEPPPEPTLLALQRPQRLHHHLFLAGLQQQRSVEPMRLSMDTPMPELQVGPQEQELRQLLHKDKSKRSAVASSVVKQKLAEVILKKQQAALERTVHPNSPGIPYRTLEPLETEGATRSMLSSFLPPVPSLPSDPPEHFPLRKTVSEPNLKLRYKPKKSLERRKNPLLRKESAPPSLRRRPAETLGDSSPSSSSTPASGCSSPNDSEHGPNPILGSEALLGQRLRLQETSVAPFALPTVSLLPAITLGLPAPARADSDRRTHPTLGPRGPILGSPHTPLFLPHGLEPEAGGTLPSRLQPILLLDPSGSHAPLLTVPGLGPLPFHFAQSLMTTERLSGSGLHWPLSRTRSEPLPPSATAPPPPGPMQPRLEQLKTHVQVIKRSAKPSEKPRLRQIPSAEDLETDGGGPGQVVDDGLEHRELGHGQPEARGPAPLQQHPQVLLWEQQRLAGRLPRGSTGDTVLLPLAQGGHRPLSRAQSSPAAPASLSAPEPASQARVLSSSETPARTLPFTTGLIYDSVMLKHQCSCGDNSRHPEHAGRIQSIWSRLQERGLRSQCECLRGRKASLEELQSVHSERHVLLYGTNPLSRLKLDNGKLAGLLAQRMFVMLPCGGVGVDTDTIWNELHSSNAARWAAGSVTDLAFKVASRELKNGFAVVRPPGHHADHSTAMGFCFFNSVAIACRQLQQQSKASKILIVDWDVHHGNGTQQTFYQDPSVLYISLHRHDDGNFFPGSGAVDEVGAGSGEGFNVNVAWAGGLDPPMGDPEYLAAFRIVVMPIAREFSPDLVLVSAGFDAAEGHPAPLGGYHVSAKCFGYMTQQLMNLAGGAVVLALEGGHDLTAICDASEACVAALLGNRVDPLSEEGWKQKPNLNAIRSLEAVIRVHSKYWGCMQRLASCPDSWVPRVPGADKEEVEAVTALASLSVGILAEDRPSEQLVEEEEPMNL

[3] = biological target: Histone deacetylase 1 (Homo sapiens, UniProt Q13547); assay: Inhibition of recombinant human C-terminal FLAG/His-tagged HDAC1 expressed in baculovirus infected Sf9 insect cells using HDAC substrate 3 measured after 30 mins by fluorescence assay
[4] = Substrate activity at PYSOCA in human CMEC/D3 cells assessed as transporter-mediated drug uptake measured for 2 mins at 37degC in presence of varenicline; format: ADME, cell-based
[5] = Substrate activity at PYSOCA in human CMEC/D3 cells assessed as transporter-mediated drug uptake measured for 2 mins at 37degC in presence of TEA; format: ADME, cell-based
[6] = biological target: Histone deacetylase 2 (Homo sapiens, UniProt Q92769); assay: Inhibition of recombinant human C-terminal FLAG-tagged HDAC2 expressed in baculovirus infected Sf9 insect cells using HDAC substrate 3 measured after 30 mins by fluorescence assay
[7] = Substrate activity at PYSOCA in human CMEC/D3 cells assessed as transporter-mediated drug uptake measured for 2 mins at 37degC in presence of pyrilamine; format: ADME, cell-based
[8] = test system: PYSOCA; assay: Substrate activity at PYSOCA in human CMEC/D3 cells assessed as Km for transporter-mediated drug uptake measured for 2 mins at 37degC; format: ADME, cell-based; conditions: hCMEC/D3 cells
Outline: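 Uptake by hCMEC/D3 cells measured over a range of concentrations at 37 °C for 2 min. Km and Vmax were obtained by fitting to Eq. 1. Mean ± S.E., n = 4.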

[9] = Blood brain barrier permeability in Wistar rat brain at 20 uM by LC-MS/MS analysis; format: ADME, tissue-based
Outline: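 Right cerebral hemisphere of rat perfused with buffer containing test agent (20 µM) at 4.9 mL/min for 1 min.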

[10] = biological target: Histone deacetylase 9 (Homo sapiens) (UniProt Q9UKV0); assay: Inhibition of recombinant human C-terminal His-tagged HDAC9 (604 to 1066 residues) expressed in baculovirus infected insect cells at 30 uM using HDAC class 2a substrate measured after 30 mins by fluorescence assay relative to control
[11] = biological target: T2, Histone deacetylase 8 (Homo sapiens) (UniProt Q9BY41); assay: Inhibition of recombinant human full length C-terminal His-tagged HDAC8 expressed in baculovirus infected insect cells at 30 uM using HDAC class 2a substrate measured after 30 mins by fluorescence assay relative to control
T2 sequence (whole entry): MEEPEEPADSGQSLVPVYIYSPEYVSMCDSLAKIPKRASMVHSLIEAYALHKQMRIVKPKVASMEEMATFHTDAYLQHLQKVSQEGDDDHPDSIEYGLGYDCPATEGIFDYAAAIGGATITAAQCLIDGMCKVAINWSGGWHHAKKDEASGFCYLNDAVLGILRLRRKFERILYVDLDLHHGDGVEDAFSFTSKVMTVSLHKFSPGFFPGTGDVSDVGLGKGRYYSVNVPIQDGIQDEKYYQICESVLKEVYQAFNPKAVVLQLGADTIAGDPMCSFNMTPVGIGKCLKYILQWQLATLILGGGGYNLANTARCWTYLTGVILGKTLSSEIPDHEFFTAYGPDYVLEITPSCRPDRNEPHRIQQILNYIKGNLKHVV

[12] = Substrate activity at PYSOCA in human CMEC/D3 cells assessed as transporter-mediated drug uptake measured for 2 mins at 37degC; format: ADME, cell-based
[13] = biological target: Histone deacetylase (Homo sapiens) (UniProt Q13547+O15379+Q9UBN7+Q92769+Q9UQL6+Q8WUI4+Q9BY41+Q96DB2+P56524+Q9UKV0+Q969S8); assay: Time-dependent inhibition of HDAC in human HeLaS3 cells assessed as increase in histone H3K9 acetylation at 10 uM by immunoblot analysis; format: cell-based

Sequence of Histone deacetylase 5 (Homo sapiens) (Q9UQL6 whole entry): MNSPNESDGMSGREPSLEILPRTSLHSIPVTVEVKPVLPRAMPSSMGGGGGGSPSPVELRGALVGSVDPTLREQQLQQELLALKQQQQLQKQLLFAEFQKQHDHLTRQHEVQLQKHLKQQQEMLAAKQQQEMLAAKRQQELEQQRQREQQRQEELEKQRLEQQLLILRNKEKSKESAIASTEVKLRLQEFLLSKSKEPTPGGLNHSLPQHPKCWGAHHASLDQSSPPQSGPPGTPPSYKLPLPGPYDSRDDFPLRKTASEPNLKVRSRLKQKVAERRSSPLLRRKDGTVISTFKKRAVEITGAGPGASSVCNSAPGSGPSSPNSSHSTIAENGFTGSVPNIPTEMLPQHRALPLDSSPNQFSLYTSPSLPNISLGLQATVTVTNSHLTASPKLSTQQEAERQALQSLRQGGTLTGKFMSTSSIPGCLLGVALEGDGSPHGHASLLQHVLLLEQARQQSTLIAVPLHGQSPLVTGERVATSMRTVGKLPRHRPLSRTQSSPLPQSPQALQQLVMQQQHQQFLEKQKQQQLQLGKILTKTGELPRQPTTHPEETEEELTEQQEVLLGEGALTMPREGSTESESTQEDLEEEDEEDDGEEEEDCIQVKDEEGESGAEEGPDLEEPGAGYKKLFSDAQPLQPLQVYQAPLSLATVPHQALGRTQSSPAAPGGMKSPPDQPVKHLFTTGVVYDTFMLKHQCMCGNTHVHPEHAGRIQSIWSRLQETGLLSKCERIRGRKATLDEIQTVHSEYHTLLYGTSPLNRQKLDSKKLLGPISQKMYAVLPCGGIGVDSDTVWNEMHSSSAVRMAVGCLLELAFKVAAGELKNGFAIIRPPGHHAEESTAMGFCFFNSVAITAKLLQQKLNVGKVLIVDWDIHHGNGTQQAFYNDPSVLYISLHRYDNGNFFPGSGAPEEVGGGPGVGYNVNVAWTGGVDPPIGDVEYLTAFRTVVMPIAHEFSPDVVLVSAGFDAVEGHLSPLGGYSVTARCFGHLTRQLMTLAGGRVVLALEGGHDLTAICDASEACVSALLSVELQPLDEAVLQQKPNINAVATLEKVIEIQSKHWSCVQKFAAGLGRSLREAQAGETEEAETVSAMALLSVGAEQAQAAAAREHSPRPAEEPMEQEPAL
Sequence of Histone deacetylase 1 (Q13547 whole entry): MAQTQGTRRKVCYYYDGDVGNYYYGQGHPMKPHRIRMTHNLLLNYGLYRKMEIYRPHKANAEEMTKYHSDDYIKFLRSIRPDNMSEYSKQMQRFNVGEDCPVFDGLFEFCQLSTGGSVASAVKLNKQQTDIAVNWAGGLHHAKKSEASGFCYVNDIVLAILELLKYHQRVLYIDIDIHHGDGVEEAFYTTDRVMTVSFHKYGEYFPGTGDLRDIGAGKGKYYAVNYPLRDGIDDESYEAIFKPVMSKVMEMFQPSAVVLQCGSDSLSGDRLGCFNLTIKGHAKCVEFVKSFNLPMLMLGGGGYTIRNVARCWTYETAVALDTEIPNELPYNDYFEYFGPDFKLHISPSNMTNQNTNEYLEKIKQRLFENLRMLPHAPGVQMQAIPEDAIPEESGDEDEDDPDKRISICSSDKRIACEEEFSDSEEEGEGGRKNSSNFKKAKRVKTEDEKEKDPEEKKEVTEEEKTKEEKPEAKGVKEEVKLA
Sequence of Histone deacetylase 2 (Q92769 whole entry): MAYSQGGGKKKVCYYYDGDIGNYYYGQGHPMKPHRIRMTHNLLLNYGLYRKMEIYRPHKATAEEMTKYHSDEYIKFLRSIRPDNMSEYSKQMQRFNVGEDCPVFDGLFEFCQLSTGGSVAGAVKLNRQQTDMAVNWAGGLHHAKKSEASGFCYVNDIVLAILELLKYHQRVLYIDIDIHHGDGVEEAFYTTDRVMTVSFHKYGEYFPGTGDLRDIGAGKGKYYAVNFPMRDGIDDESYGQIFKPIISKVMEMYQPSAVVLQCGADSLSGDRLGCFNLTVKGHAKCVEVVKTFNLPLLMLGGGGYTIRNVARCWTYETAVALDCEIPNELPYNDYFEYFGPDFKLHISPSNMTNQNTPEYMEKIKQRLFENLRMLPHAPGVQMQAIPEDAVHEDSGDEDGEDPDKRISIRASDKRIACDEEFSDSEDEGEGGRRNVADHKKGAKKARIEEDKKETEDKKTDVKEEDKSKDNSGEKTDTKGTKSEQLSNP
Sequence of Histone deacetylase 9 (Homo sapiens) (Q9UKV0 whole entry, the tested form may be a part): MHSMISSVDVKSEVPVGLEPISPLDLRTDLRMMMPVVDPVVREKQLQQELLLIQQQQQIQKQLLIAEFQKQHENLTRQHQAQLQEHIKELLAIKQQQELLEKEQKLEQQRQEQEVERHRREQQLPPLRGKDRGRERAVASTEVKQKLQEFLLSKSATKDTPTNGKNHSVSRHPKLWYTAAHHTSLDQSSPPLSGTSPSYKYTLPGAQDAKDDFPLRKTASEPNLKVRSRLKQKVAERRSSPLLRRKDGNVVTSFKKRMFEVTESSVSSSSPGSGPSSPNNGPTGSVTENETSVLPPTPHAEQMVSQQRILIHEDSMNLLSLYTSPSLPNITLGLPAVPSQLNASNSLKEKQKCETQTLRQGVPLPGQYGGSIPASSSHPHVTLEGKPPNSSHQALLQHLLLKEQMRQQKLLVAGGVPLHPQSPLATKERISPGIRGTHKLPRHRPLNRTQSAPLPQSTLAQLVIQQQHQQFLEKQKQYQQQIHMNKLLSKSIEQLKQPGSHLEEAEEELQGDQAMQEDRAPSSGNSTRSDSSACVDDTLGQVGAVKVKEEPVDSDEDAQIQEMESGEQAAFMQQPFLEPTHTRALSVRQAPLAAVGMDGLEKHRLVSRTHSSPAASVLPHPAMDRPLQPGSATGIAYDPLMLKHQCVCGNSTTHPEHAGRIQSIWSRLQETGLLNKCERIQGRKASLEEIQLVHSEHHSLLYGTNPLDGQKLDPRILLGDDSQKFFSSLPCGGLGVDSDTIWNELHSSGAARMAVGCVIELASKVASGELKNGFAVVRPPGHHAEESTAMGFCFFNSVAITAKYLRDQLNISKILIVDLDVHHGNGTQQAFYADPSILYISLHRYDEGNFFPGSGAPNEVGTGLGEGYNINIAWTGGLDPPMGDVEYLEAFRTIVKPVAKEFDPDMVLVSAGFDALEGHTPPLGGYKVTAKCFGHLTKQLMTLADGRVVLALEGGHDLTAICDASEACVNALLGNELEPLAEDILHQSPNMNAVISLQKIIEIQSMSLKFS

inhibition [1]: < 10% | inhibition [2]: < 10% | IC50 [3]: 1.5 µM | Activity [4]: Not Active | Activity [5]: Active | IC50 [6]: 5.5 µM | Activity [7]: Not Active | Km at 2 min [8]: 326 µM | pBBB [9]: 42.4 microL/min/g | inhibition [10]: < 10% | inhibition [11]: < 10% | Activity [12]: Dose-dependent effect | TDI [13]: Active
Structure (SMILES): COc1ccc(CN(CCN(C)C)c2ccc(C(=O)Nc3ccccc3N)cn2)cc1
